Tests used:
[1] = biological target: Nitric oxide synthase 1 (Homo sapiens, UniProt P29475); experiment: Inhibition of human neuronal NOS activity
[2] = biological target: T1, Nitric oxide synthase 3 (Homo sapiens, UniProt P29474); experiment: Inhibition of human endothelial NOS activity
T1 sequence (P29474 whole entry): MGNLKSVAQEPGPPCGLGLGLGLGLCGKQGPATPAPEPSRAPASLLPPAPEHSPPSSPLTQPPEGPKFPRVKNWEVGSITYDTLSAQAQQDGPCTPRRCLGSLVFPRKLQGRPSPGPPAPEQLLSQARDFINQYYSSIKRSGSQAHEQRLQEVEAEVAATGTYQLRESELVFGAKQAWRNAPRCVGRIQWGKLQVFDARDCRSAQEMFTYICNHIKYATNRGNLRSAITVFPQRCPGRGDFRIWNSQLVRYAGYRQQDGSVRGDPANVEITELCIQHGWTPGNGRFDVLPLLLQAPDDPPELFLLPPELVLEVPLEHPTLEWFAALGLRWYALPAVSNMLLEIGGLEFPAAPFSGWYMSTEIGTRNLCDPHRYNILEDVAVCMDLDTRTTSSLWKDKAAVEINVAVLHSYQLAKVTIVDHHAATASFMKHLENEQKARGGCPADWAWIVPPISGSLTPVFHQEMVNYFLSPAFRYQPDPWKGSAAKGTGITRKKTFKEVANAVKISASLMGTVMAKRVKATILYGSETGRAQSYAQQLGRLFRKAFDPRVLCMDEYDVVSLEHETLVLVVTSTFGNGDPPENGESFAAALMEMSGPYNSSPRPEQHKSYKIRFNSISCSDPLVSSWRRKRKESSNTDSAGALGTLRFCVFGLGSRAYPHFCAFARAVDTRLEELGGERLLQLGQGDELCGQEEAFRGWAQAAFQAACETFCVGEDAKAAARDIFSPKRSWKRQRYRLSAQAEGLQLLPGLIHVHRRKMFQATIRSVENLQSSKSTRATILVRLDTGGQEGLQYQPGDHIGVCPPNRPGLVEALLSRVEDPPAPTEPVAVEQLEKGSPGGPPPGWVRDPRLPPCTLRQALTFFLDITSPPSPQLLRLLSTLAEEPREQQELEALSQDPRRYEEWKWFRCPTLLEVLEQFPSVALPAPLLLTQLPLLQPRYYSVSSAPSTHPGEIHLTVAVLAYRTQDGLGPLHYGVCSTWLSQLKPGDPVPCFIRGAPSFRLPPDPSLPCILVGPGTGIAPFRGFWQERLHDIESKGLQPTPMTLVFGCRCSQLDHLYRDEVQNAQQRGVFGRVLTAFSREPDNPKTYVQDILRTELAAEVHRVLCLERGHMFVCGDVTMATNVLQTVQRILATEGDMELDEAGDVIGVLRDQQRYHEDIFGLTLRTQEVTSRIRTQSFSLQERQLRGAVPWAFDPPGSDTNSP
Summary of the method: (§1)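 Human NOS isoform activity read out as conversion of [³H]L-arginine to [³H]L-citrulline. Percent inhibition was measured at 8–12 inhibitor concentrations to derive IC₅₀.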

[3] = biological target: Nitric oxide synthase, inducible (Homo sapiens, UniProt P35228); experiment: Inhibition of human inducible NOS activity; summary of the method: as §1
Chain of Nitric oxide synthase, inducible (Homo sapiens, UniProt P35228) (P35228 whole entry): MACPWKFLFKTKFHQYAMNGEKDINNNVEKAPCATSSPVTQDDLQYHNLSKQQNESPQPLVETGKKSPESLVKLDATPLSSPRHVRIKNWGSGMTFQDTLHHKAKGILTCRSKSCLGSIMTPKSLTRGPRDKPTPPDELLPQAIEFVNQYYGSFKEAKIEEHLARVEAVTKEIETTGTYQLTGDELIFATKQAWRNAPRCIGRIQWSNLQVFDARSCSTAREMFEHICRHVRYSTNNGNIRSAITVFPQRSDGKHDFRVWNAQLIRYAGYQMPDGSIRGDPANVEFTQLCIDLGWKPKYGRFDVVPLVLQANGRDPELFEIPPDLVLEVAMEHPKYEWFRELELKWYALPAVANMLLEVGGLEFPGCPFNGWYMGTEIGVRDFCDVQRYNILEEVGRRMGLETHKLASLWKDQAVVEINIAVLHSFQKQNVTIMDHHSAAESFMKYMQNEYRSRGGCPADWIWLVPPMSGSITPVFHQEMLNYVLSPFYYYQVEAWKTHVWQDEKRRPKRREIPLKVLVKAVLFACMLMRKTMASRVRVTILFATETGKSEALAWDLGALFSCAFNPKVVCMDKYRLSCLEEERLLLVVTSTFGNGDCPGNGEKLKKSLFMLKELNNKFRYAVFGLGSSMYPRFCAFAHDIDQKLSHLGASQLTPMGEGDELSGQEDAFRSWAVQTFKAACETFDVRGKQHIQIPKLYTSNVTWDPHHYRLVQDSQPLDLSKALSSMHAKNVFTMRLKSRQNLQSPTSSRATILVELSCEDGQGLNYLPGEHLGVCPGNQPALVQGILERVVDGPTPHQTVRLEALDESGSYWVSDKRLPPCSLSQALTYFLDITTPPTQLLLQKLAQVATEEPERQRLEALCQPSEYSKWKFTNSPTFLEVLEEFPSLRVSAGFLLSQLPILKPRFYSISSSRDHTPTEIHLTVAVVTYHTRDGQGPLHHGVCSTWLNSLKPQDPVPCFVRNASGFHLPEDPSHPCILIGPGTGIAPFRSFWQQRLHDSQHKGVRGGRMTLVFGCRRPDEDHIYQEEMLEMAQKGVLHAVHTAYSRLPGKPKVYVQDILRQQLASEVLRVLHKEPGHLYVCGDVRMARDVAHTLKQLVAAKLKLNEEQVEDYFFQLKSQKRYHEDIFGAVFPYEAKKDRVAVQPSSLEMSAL

[4] = biological target: Nitric oxide synthase, inducible (Rattus norvegicus, UniProt Q06518); experiment: Inhibition of rat inducible NOS activity
Chain of Nitric oxide synthase, inducible (Rattus norvegicus, UniProt Q06518) (Q06518 whole entry, canonical isoform): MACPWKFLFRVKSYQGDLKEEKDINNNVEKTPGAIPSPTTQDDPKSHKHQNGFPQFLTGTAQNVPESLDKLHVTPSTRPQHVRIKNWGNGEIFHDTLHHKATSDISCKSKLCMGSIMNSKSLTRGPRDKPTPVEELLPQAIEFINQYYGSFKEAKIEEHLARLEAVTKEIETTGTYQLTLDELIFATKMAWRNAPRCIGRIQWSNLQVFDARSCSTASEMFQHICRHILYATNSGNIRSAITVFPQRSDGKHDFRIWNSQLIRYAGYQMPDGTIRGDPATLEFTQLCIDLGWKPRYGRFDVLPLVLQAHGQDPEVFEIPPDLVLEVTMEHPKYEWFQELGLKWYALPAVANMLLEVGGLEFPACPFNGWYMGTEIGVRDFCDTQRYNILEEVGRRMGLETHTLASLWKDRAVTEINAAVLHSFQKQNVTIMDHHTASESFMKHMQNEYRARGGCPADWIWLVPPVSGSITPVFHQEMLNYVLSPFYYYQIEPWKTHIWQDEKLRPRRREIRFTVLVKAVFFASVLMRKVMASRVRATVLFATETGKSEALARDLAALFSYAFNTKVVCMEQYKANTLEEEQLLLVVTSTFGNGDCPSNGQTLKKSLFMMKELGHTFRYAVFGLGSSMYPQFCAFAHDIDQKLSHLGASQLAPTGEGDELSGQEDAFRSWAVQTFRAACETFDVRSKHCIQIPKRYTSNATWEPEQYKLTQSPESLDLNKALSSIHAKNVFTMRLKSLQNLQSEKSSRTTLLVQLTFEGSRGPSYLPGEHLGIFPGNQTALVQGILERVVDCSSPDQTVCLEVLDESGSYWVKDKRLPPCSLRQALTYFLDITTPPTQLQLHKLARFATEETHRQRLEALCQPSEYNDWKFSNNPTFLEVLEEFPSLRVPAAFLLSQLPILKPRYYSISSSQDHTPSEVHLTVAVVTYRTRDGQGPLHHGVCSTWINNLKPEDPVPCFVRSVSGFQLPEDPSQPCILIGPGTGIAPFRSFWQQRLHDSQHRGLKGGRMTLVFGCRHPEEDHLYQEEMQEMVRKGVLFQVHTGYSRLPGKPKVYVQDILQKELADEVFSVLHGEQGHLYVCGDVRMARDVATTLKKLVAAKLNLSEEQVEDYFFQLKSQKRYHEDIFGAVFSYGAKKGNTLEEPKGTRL
Summary of the method: (§2)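 Rat NOS isoform activity read out as conversion of radiolabelled L-arginine to L-citrulline. Percent inhibition was measured in duplicate at 8–12 concentrations to give IC₅₀.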

[5] = biological target: T2, Nitric oxide synthase 3 (Rattus norvegicus, UniProt Q62600); experiment: Inhibition of rat endothelial NOS activity; summary of the method: as §2
T2 sequence (Q62600 whole entry): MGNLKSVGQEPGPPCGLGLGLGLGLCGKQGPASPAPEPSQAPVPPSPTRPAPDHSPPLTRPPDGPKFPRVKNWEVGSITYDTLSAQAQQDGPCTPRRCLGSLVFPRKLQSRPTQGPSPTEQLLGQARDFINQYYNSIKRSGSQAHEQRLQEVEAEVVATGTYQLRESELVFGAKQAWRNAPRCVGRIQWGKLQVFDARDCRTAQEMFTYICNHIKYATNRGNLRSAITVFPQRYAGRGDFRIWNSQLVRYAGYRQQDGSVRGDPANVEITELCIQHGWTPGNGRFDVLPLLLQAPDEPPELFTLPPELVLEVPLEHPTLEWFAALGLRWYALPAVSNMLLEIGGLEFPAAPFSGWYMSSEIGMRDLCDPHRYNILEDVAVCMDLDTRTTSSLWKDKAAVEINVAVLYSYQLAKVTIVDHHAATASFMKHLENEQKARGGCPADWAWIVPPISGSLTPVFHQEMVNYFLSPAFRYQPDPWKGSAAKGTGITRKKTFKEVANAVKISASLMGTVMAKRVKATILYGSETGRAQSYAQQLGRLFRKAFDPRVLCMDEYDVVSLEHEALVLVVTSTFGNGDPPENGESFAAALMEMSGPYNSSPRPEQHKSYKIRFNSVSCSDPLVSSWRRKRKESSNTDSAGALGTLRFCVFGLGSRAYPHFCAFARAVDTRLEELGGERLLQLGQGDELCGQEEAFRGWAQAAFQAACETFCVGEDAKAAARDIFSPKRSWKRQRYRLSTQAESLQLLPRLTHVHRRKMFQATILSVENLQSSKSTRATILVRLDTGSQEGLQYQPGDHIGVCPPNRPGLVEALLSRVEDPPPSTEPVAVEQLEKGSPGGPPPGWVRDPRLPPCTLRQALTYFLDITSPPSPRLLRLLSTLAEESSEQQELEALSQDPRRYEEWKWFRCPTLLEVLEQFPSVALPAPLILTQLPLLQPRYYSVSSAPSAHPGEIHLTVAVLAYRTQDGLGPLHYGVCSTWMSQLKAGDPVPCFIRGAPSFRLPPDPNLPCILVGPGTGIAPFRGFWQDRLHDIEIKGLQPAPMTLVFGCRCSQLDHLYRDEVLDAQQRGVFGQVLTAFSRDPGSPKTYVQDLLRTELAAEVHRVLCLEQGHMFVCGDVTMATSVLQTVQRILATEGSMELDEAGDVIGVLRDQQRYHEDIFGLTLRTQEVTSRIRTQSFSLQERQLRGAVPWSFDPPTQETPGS

[6] = species: Homo sapiens; experiment: Selectivity for human nNOS over human eNOS
Summary of the method: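 Ratio of human eNOS IC₅₀ to human nNOS IC₅₀. Each IC₅₀ comes from radiolabelled arginine-to-citrulline conversion, with percent inhibition at 8–12 concentrations.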

[7] = biological target: Nitric oxide synthase 1 (Rattus norvegicus, UniProt P29476); experiment: Inhibition of rat neuronal NOS activity
Chain of Nitric oxide synthase 1 (Rattus norvegicus, UniProt P29476) (P29476 whole entry): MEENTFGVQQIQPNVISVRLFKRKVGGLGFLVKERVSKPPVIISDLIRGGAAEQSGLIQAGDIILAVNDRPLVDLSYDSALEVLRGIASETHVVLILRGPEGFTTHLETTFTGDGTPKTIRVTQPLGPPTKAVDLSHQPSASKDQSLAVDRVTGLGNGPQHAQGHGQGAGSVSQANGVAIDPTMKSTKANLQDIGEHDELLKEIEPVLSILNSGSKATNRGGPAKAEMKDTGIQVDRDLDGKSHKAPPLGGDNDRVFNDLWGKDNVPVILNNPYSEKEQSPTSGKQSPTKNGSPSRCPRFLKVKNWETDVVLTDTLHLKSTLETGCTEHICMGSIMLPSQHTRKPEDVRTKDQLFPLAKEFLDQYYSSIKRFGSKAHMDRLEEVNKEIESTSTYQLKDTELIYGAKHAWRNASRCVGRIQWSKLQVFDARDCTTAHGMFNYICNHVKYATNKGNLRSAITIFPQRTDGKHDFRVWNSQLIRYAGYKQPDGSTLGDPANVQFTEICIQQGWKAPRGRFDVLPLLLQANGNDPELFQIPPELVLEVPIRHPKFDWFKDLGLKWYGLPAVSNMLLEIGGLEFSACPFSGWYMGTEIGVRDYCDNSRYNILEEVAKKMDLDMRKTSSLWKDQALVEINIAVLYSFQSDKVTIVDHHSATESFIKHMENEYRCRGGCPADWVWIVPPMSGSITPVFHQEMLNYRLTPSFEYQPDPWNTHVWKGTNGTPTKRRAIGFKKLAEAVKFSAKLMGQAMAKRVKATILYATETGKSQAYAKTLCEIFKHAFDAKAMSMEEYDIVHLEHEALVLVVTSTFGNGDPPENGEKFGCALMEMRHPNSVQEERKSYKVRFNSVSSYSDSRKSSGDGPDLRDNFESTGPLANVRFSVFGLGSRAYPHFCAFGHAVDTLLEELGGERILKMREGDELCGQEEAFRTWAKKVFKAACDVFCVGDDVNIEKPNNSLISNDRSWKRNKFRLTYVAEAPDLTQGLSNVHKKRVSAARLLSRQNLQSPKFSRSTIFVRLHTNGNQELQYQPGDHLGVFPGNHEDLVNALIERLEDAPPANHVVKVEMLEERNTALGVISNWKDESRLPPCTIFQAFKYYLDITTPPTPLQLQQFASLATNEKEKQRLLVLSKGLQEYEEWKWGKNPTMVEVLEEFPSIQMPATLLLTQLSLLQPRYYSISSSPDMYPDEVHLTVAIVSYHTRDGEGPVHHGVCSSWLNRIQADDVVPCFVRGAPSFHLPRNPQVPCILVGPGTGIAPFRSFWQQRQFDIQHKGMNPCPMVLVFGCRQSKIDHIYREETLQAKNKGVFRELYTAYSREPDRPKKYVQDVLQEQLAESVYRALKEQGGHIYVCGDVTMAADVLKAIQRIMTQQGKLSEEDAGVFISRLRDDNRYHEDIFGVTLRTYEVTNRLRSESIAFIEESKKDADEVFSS

Structure (SMILES)	IC50 [1] [µM]	IC50 [2] [µM]	IC50 [3] [µM]	Ratio IC50 [6]	IC50 [7] [µM]	IC50 [4] [µM]	IC50 [5] [µM]
N=C(Nc1ccc2nc(NCCN3CCOCC3)sc2c1)c1cccs1	0.2	1.5	37			44	9.1
CN1CCCC1CCNc1nc2cc(NC(=N)c3cccs3)ccc2s1 (racemic)	0.03	1.6	15	53			
NC(=Nc1ccc2sc(NC3CCN(Cc4ccccc4)CC3)nc2c1)c1cccs1	0.4	16	48				
N=C(Nc1ccc2sc(N)nc2c1)c1cccs1	0.2	2.3	79	13			
N=C(Nc1ccc2nc(NC3CCN(Cc4ccc(C(=O)O)cc4)CC3)sc2c1)c1cccs1	5.1	59	> 100	12			
N=C(Nc1ccc2nc(NC3CCN(Cc4ccccc4)CC3)sc2c1)c1cccs1	0.5	6	14	12	0.09	36	12.5
N=C(Nc1ccc2nc(NC3CCOCC3)sc2c1)c1cccs1	2	16	64	8			
N=C(Nc1ccc2nc(N)sc2c1)c1cccs1	0.2	2.9	25	18			
N=C(Nc1ccc2sc(NCCc3ccccn3)nc2c1)c1cccs1	1.1	6	139	5			
COc1cccc(CN2CCC(Nc3nc4ccc(N=C(N)c5cccs5)cc4s3)CC2)c1	0.1	3.8	> 100		6.7	19	1.3
NC(=Nc1ccc2nc(NC3CCN(CCc4cnc[nH]4)CC3)sc2c1)c1cccs1	0.3	0.7	6		4.8	26	4.6
N=C(Nc1ccc2sc(NC3CCN(Cc4ccccc4)CC3)nc2c1)c1cccs1				40			

Now from value to molecule, other results behind:

IC50 [1] [µM]	IC50 [2] [µM]	IC50 [3] [µM]	Ratio IC50 [6]	IC50 [7] [µM]	Structure (SMILES)	IC50 [4] [µM]	IC50 [5] [µM]
0.2	5.7	9			COc1ccc(CN2CCC(Nc3nc4ccc(N=C(N)c5cccs5)cc4s3)CC2)cc1		
1.4	9.2	46	7		CCSC(=N)Nc1ccc2nc(N)sc2c1		
			18		COC(=O)c1ccc(CN2CCC(Nc3nc4ccc(NC(=N)c5cccs5)cc4s3)CC2)cc1		
			2		N=C(Nc1ccc2nc(NC3CCN(CCc4cnc[nH]4)CC3)sc2c1)c1cccs1		
4.4	2.1	75	0.5	4.7	N=C(Nc1ccc2nc(NCCc3ccc(Br)cc3)sc2c1)c1cccs1		5.2
0.3	5.2	> 100			COC(=O)c1ccc(CN2CCC(Nc3nc4ccc(N=C(N)c5cccs5)cc4s3)CC2)cc1		
			28		COc1ccc(CN2CCC(Nc3nc4ccc(NC(=N)c5cccs5)cc4s3)CC2)cc1		
1.3	0.9	13	1	0.05	N=C(Nc1ccc2nc(NCCc3ccccn3)sc2c1)c1cccs1	25	3.4
4.6	12	97			CCSC(N)=Nc1ccc2sc(N)nc2c1		
0.2	8	14	40		N=C(Nc1ccc2nc(NC3CCN(Cc4ccc(F)cc4)CC3)sc2c1)c1cccs1		
			27		COc1cccc(CN2CCC(Nc3nc4ccc(NC(=N)c5cccs5)cc4s3)CC2)c1		
1.3	12	141	9		N=C(Nc1ccc2sc(NCCN3CCOCC3)nc2c1)c1cccs1		
			3		CCSC(=N)Nc1ccc2sc(N)nc2c1		
0.8	13	91	16		N=C(Nc1ccc2sc(NC3CCN(Cc4ccc(F)cc4)CC3)nc2c1)c1cccs1		

Reference: ChEMBL document CHEMBL1147215, “Novel 2-aminobenzothiazoles as selective neuronal nitric oxide synthase inhibitors” (Bioorg Med Chem Lett, 2007)
